Source: ChEMBL document CHEMBL1157546, “3-(2-Aminocarbonylphenyl)propanoic acid analogs as potent and selective EP3 receptor antagonists. part 2: optimization of the side chains to improve in vitro and in vivo potencies” (Bioorg Med Chem, 2010)

Key:
[1] = biological target: T1, Prostaglandin E2 receptor EP3 subtype (Mus musculus, UniProt P30557); test: Antagonist activity at mouse EP3 receptor expressed in CHO cells assessed as inhibition of PGE2-induced increase intracellular calcium level in presence of 1% BSA by fluorimetry; type: functional, cell-based
T1 sequence (P30557 whole entry): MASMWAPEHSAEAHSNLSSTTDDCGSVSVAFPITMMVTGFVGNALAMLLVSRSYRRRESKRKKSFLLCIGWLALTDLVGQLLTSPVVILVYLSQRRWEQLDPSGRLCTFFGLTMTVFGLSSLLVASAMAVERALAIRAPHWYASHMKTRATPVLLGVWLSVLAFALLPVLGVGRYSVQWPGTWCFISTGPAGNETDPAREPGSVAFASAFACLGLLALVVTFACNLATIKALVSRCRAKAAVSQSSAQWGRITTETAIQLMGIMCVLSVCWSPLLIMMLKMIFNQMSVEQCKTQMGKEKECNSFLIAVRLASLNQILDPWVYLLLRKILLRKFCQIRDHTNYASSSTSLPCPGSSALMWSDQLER
Procedure, shortened: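 CHO cells expressing mouse EP3 seeded at 1 × 10⁴ cells/well and grown two days in 10% FBS/αMEM (37 °C, 5% CO2). Loaded 1 h with Fura 2/AM, indomethacin and 2.5 mM probenecid, rinsed, then held 1 h dark at room temperature in HBSS with 1% BSA and 10 mM HEPES. Compound added with 10 nM PGE2. Ca²⁺ read at 340/380 nm excitation, 500 nm emission; % inhibition relative to the PGE2 response without compound.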

[2] = biological target: T1, Prostaglandin E2 receptor EP3 subtype; test: Displacement of [3H]PGE2 from mouse EP3 receptor expressed in CHO cell membrane; type: cell membranes
Rattus norvegicus [3] = test: Inhibition of PGE2-induced uterine contraction in intraduodenally dosed pregnant rat at 0.3 mg/kg; type: functional; conditions: route intraduodenal
Procedure, shortened: (§1)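 Pregnant rats with uterine pressure recorded by transducer. Once spontaneous motility was stable, compound in 0.5% methylcellulose (5 mL/kg) or vehicle given intraduodenally. PGE2 given iv 30 min later.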

Rattus norvegicus [4] = test: Inhibition of PGE2-induced uterine contraction in intraduodenally dosed pregnant rat at 1 mg/kg; type: functional; conditions: route intraduodenal; procedure, shortened: as §1
[5] = AUC in rat at […], iv; type: ADME, organism-based; design: dose 1.2 mg/kg, route intravenous; conditions: plasma
[6] = AUC in rat at 13 mg/kg, po; type: ADME, organism-based; design: dose 13 mg/kg, route oral; conditions: plasma
[7] = Cmax in rat at 13 mg/kg, po; type: ADME, organism-based; design: dose 13 mg/kg, route oral; conditions: in vivo
[8] = Oral bioavailability in rat at 13 mg/kg, po; type: ADME, organism-based; conditions: in vivo
[9] = Volume of distribution at steady state in rat at […], iv; type: ADME, organism-based; design: dose 1.2 mg/kg, route intravenous; conditions: in vivo, read-out: Vdss
Rattus norvegicus [10] = test: Inhibition of PGE2-induced uterine contraction in intraduodenally dosed pregnant rat at 0.1 mg/kg; type: functional; conditions: route intraduodenal; procedure, shortened: as §1
[11] = Oral bioavailability in rat at 11 mg/kg, po; type: ADME, organism-based; conditions: in vivo
[12] = Cmax in rat at 11 mg/kg, po; type: ADME, organism-based; design: dose 11 mg/kg, route oral; conditions: in vivo
[13] = AUC in rat at 11 mg/kg, po; type: ADME, organism-based; design: dose 11 mg/kg, route oral; conditions: plasma

Compound	IC50 [1] [nM]	Ki [2] [nM]	further results
Cc1cc(C)cc(C(CC(C)C)NC(=O)c2cc(COc3ccc(C#N)cc3)ccc2CCC(=O)O)c1 (stereo unspecified)	16	0.46	–
Cc1cc(C)cc(C(CC(C)C)NC(=O)c2cc(COc3ccccc3C)ccc2CCC(=O)O)c1 (stereo unspecified)	–	–	inhibition in vivo at 0.3 mg/kg (Rattus norvegicus [3]): 62%; inhibition in vivo at 1 mg/kg (Rattus norvegicus [4]): 83%
Cc1cc(C)cc(C(CC(C)C)NC(=O)c2cc(COc3ccccc3)ccc2CCC(=O)O)c1 (stereo unspecified)	–	–	inhibition in vivo at 0.3 mg/kg (Rattus norvegicus [3]): 28%
Cc1cc(C)cc(C(CC(C)C)NC(=O)c2cc(COc3cccc(F)c3)ccc2CCC(=O)O)c1 (stereo unspecified)	–	–	AUC [5]: 440 ng·h/mL; AUC [6]: 1090 ng·h/mL; Cmax [7]: 390 ng/mL; bioavailability [8]: 23%; inhibition in vivo at 0.3 mg/kg (Rattus norvegicus [3]): 66%; inhibition in vivo at 1 mg/kg (Rattus norvegicus [4]): 84%; Vd [9]: 1.32 L/kg
COc1ccc(C(CC(C)C)NC(=O)c2cc(COc3cccc(C#N)c3)ccc2CCC(=O)O)cc1OC (stereo unspecified)	3.7	0.67	–
Cc1cc(C)cc(C(CC(C)C)NC(=O)c2cc(COc3cc(F)ccc3F)ccc2CCC(=O)O)c1 (stereo unspecified)	–	–	inhibition in vivo at 0.1 mg/kg (Rattus norvegicus [10]): 48%; AUC [5]: 470 ng·h/mL; bioavailability [11]: 19%; Cmax [12]: 520 ng/mL; AUC [13]: 850 ng·h/mL; inhibition in vivo at 0.3 mg/kg (Rattus norvegicus [3]): 93%; inhibition in vivo at 1 mg/kg (Rattus norvegicus [4]): 98%; Vd [9]: 1.43 L/kg
Cc1cc(C)cc(C(CC(C)C)NC(=O)c2cc(COc3ccc(Cl)cc3)ccc2CCC(=O)O)c1 (stereo unspecified)	30	0.62	–
CC(C)CC(NC(=O)c1cc(COc2ccccc2)ccc1CCC(=O)O)c1cc(F)cc(C(F)(F)F)c1 (stereo unspecified)	15	0.45	–
COc1cccc(C(CC(C)C)NC(=O)c2cc(COc3cccc(C#N)c3)ccc2CCC(=O)O)c1 (stereo unspecified)	3.2	0.13	–
CC(C)CC(NC(=O)c1cc(COc2cccc(C#N)c2)ccc1CCC(=O)O)c1ccc(F)cc1 (stereo unspecified)	7.1	0.17	–
Cc1ccc(C(CC(C)C)NC(=O)c2cc(COc3ccccc3)ccc2CCC(=O)O)cc1C (stereo unspecified)	16	0.17	–
COc1ccc(C(CC(C)C)NC(=O)c2cc(COc3ccccc3)ccc2CCC(=O)O)cc1C (stereo unspecified)	11	0.16	–
Cc1ccccc1C(CC(C)C)NC(=O)c1cc(COc2ccccc2)ccc1CCC(=O)O (stereo unspecified)	230	0.94	–
Cc1cccc(C(CC(C)C)NC(=O)c2cc(COc3ccccc3)ccc2CCC(=O)O)c1 (stereo unspecified)	37	0.3	–
Cc1cccc(C(CC(C)C)NC(=O)c2cc(COc3cccc(C#N)c3)ccc2CCC(=O)O)c1 (stereo unspecified)	6.6	0.2	–
Cc1ccc(C(CC(C)C)NC(=O)c2cc(COc3ccccc3)ccc2CCC(=O)O)cc1 (stereo unspecified)	51	0.63	–
Cc1cccc(OCc2ccc(CCC(=O)O)c(C(=O)NC(CC(C)C)c3cc(C)cc(C)c3)c2)c1 (stereo unspecified)	4.2	0.11	–
Cc1ccc(OCc2ccc(CCC(=O)O)c(C(=O)NC(CC(C)C)c3cc(C)cc(C)c3)c2)cc1 (stereo unspecified)	16	0.67	–

Continued, in another order:

IC50 [1] [nM]	Ki [2] [nM]	Compound	further results
5.4	0.25	Cc1cc(C)cc(C(CC(C)C)NC(=O)c2cc(COc3ccc(F)cc3)ccc2CCC(=O)O)c1 (stereo unspecified)	–
24	0.5	COc1ccc(C(CC(C)C)NC(=O)c2cc(COc3ccccc3)ccc2CCC(=O)O)cc1OC (stereo unspecified)	–
25	0.26	CC(C)CC(NC(=O)c1cc(COc2ccccc2)ccc1CCC(=O)O)c1ccc(F)c(Cl)c1 (stereo unspecified)	–
32	0.76	CC(C)CC(NC(=O)c1cc(COc2ccccc2)ccc1CCC(=O)O)c1ccc(C(F)(F)F)cc1 (stereo unspecified)	–
19	0.3	CC(C)CC(NC(=O)c1cc(COc2ccccc2)ccc1CCC(=O)O)c1cc(F)cc(F)c1 (stereo unspecified)	–
